Reference: article PMC10316739 (Drug Delivery, 2023)

Tests used:
[1] = test system: luteinizing hormone (LH); test: Pharmacodynamics: plasma LH; type: in vivo, female Sprague–Dawley rats; details: rats, triptorelin 9 μg/kg s.c., ELISA, n = 8
Procedure, shortened: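 Six-week-old female rats (200 g ± 20 g) with similar cycles were split randomly into two groups of eight. One group received subcutaneous drug solution (9 μg/kg). The other received the microneedle patch (9 μg/kg) on shaved back skin, finger-pressed 3 min before the base was removed. Orbital-plexus blood was taken into heparinised tubes at 0.5–48 h and plasma stored at −80 °C. LH was measured by ELISA kit.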

[2] = Pharmacokinetics of triptorelin in rats; type: in vivo, female Sprague–Dawley rats
Procedure, shortened: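 Female rats aged 6 weeks were randomised into two groups (n = 8). One group received a 9 μg/kg subcutaneous solution and the other a 9 μg/kg microneedle patch on shaved back skin, pressed 3 min. Heparinised orbital-plexus blood was sampled at 0.5, 1, 2, 4, 8, 24 and 48 h. Plasma was centrifuged, stored at −80 °C and assayed by LC–MS/MS. PK parameters were computed from concentration–time profiles.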

[3] = stated in introduction; ref Bethesda, [2012]; cited from earlier work
[4] = female, Sprague-Dawley, rat, plasma, sc, 9 ug/kg

With `CC(C)C[C@H](NC(=O)[C@@H](Cc1c[nH]c2ccccc12)NC(=O)[C@H](Cc1ccc(O)cc1)NC(=O)[C@H](CO)NC(=O)[C@H](Cc1c[nH]c2ccccc12)NC(=O)[C@H](Cc1c[nH]cn1)NC(=O)[C@@H]1CCC(=O)N1)C(=O)N[C@@H](CCCNC(=N)N)C(=O)N1CCC[C@H]1C(=O)NCC(N)=O` [triptorelin, Triptorelin acetate] as the molecule, how does the “plasma LH levels at 48 h” value [1] read?
Its value is “returned to a normal physiological state”.

What about the AUC(0-t) [2, 4] of the same molecule?
The AUC(0-t) was 8.65 ± 0.41 ng·h/mL.

What about the Cmax [2, 4] of the same molecule?
The Cmax was 10.5 ± 0.6 ng/mL.

What about the Tmax [2, 4] of the same molecule?
The Tmax was 30 min.

And the half-life [2, 4]?
Its half-life is 127 ± 3 min.

What about the “triptorelin concentration in plasma at 24 h” value ([2]; rats, 9 μg/kg s.c., 24 h, LC–MS/MS) of the same molecule?
The value was “could not be detected”.

And the “enhanced activity compared with GnRH” value [3]?
The value was 100 fold.
